Screening data from PubChem BioAssay.
An excerpt weighted towards active compounds, which were near 3.5% of everything screened.
RGS4 act – RGS4 potentiation or activation | HEK293 M3R/inducible RGS4, carbachol calcium flux Fluo4; active compounds read low | B-score at 10 µM | 310,000 compounds, 0.92% hits;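 active = B-score of the integrated calcium signal more than 4 SD below the library mean, with starting fluorescence not abnormally high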;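 also: negative B-score means reduced calcium response which marks RGS4 activation or potentiation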
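test system = HEK293 cells with stable M3R and inducible RGS4 | schedule = recording 10 s baseline at 1 Hz, 100 s post-agonist | technique = Fluo4-AM (2 µM) calcium-flux fluorescence, kinetic read | measure = Agonist-evoked peak-minus-minimum fluorescence over baseline, integrated ratio, B score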
MrgX1 allo act – allosterically activates human MrgX1 receptor signaling; 310,000 compounds, 0.63% hits; MrgX1-HEK293, Fluo-4 calcium flux, FDSS; active compounds read high; Q96LB2; B-score at 10 µM;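 active = plate-corrected calcium response at least 3 library SD above typical, normal starting fluorescence, not activating the receptor alone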;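 also: compound read alongside a low EC10 to EC30 dose of BAM8-22 agonist; peak minus trough fluorescence over baseline measured at the second addition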
Target sequence (Q96LB2 whole entry, looked up): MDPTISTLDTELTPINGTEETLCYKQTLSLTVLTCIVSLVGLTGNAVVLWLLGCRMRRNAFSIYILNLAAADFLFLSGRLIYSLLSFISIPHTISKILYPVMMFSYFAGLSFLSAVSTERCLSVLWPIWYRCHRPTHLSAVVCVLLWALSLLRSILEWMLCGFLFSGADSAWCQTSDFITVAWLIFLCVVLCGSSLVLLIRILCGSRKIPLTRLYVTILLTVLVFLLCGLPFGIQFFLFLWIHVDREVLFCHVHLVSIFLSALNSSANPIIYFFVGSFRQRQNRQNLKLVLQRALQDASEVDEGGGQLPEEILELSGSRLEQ
RGS4 inh – inhibitors of human RGS4. P49798. HEK293 M3R/RGS4 inducible, Fluo-4 calcium flux; active compounds read high; triggered by carbachol at its EC20. B-score at 10 µM. 310,000 compounds, 0.45% hits. AID 463165;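 active = B-score, a plate-corrected calcium signal, over three deviations above library mean, with baseline fluorescence within five deviations of library mean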;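 also: RGS4 expression induced by doxycycline in cells with stable M3 receptor; B-score is computed from the integrated fluorescence ratio over baseline after carbachol; higher B-score means a larger calcium signal and so more RGS4 inhibition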
Target sequence (P49798 whole entry, looked up): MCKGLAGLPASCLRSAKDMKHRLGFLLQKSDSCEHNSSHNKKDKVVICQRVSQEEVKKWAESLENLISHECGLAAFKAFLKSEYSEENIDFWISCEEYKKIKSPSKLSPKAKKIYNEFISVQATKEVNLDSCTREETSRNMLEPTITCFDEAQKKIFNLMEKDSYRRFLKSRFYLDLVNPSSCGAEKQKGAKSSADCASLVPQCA
MrgX1 antagonist – human MrgX1 receptor antagonism, primary screen. Q96LB2. MRGX1-HEK293 calcium flux, Fluo-4, BAM8-22 antagonism; active compounds read low. B-score at 10 µM. 310,000 compounds, 1.3% hits;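 active = calcium-response B-score plate-corrected more than 3 library SD below zero, starting fluorescence within 5 deviations, no agonist response on first addition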;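 also: peak minus trough fluorescence over baseline after final BAM8-22 challenge near maximal dose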
MrgX1 agonist – human MrgX1 receptor agonism, primary screen. Q96LB2. MrgX1-HEK293 cells, Fluo-4 calcium fluorescence, agonist mode; active compounds read high. B-score at 10 µM. 310,000 compounds, 0.44% hits;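 active = calcium response B-score plate-corrected fluorescence ratio at least 3 library SD, with starting fluorescence B-score inside 5 SD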
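Material: MrgX1-expressing HEK293 cells; input: 15,000 cells per well; doses: test compound given as first of three sequential additions; schedule: overnight plating before 1 h dye loading; technique: Fluo-4 NW calcium-flux fluorescence, kinetic read; evaluation: baseline-normalised fluorescence change ratio, B-scored; control set: plate-wise positive and negative controls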
MrgX1 PAM conf – human MrgX1 positive allosteric modulation, re-confirmation | MrgX1-HEK293, Fluo-4 calcium fluorescence, FDSS | 1,200 compounds, 13% hits | shares compounds with MrgX1 allo act | AID 602413 | activation (ratio percentage), % at 10 µM;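 active = ratio at least 3 SD above the weak peptide control, stable starting fluorescence, no direct agonism earlier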;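 also: compound followed by low BAM8-22 agonist challenge near EC20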
HEK293 Ca flux – activity in parental HEK293 cells lacking MrgX1; shares compounds with MrgX1 antagonist; 4,000 compounds, 2% hits; fluorescence ratio F(max-min)/F0 at 10 µM; Fluo-4 calcium fluorescence, FDSS;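 active = duplicate-averaged calcium fluorescence ratio at least three times the standard deviation of buffer wells, a nonspecific response in parental cells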
HEK293 Ca counter – activity in parental HEK293 cells without MrgX1 | shares compounds with MrgX1 antagonist | parental HEK293 calcium flux, Fluo-4 fluorescence ratio; active compounds read high | fluorescence ratio F(max-min)/F0 at 10 µM | 4,000 compounds, 0.4% hits;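 active = calcium fluorescence ratio, averaged over duplicates, at least 3 SD of the buffer-well ratio, meaning a nonspecific response in receptor-free cells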;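 also: untransfected parental HEK293 lacking MrgX1 used as counterscreen for MrgX1 allosteric activators; fluorescence change taken during the second addition on a kinetic imager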
HEK293 Ca cntr2 – activity in parental HEK293 cells lacking MrgX1 receptor; shares compounds with MrgX1 antagonist; Fluo-4 calcium fluorescence (FDSS); active compounds read high; fluorescence ratio F(max-min)/F0 at 10 µM; 4,000 compounds, 8.7% hits; AID 624115;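 active = calcium fluorescence ratio at least three times the spread of buffer wells, meaning a non-specific response in parental cells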
A number is an active result; – = inactive; · = no result given.

SMILES	RGS4 act	MrgX1 allo act	RGS4 inh	MrgX1 antagonist	MrgX1 agonist	MrgX1 PAM conf	HEK293 Ca flux	HEK293 Ca counter	HEK293 Ca cntr2
Cc1sc2ncnc(NCC(C)(C)N3CCOCC3)c2c1C	–	8.71	–	–	–	–	–	–	–
Cc1ccc(-c2nn(C)c(=O)c3ccccc23)cc1CNC(=O)NC1CCCCC1	–	–	–	–	–	·	·	·	·
CCOC(=O)CSc1[nH]c2cc(OC)ccc2c1[N+](=O)[O-]	–	–	–	–	–	·	·	·	·
Cc1c(Br)c([N+](=O)[O-])nn1C(C)C(=O)NCc1cccs1 (stereo not given)	–	–	–	–	–	·	·	·	·
COc1cccc(NC(=S)NC(=O)/C=C/c2ccc(F)cc2)c1	–	–	–	–	–	·	·	·	·
COc1ccc(NC(=O)c2cccc(C(=O)Nc3ccc(OC)cc3)n2)cc1	–	8.8	–	–	–	–	–	–	–
CCN(CC)S(=O)(=O)c1ccc(Cl)nc1	–	9.27	–	–	–	–	–	–	–
CCOCC(=O)Nc1ccc(S(=O)(=O)NCC2CCCO2)cc1 (stereo not given)	–	11	–	–	–	–	–	–	–
CCc1cccc(NS(=O)(=O)c2ccc3c(c2)NC(=O)C(C)S3)c1 (stereo not given)	–	16	–	–	–	–	–	–	–
CCn1c(=O)c([N+](=O)[O-])c(NCC(O)c2ccccc2)c2ccccc21 (stereo not given)	–	–	–	–	–	·	·	·	·
O=C(c1ccc([N+](=O)[O-])s1)N1CCc2ccccc21	–	–	–	–	–	·	·	·	·
CCOc1cc(/C=C2/SC(=S)N(Cc3ccccc3)C2=O)ccc1O	–	–	–	–	–	·	·	·	·
Cc1ccc(S(=O)(=O)c2nnn(-c3cccc(F)c3)c2N)cc1	–	8.85	–	–	–	–	–	–	–
O=C(CN1C(=O)CCS(=O)(=O)c2ccccc21)Nc1ccccc1F	–	–	–	–	–	·	·	·	·
COc1cc(OC)c(OC)cc1NC(=O)CC1COc2ccccc2O1 (stereo not given)	–	–	–	–	–	·	·	·	·
CC1CC1C(=O)OCC(=O)Nc1ccccc1Oc1ccccc1 (stereo not given)	–	12	–	–	–	–	–	–	–
O=C(NNC(=S)Nc1ccc(Br)cc1Cl)c1ccncc1	–	–	–	–	–	·	·	·	·
CSc1nnc2c3cc(F)ccc3n(Cc3ccccc3)c2n1	–	–	–	–	–	·	·	·	·
C=C(C)COc1ccc2c(C)c(CCC(=O)N3C[C@H]4C[C@@H](C3)c3cccc(=O)n3C4)c(=O)oc2c1	–	28	–	–	–	–	–	–	–
Cc1cc2c(c(SCC(N)=O)n1)C(=O)OC2	–	6.74	–	–	–	–	–	–	–
CSc1nnc(CCNS(=O)(=O)c2ccc(Br)cc2)n1C	–	–	–	–	–	·	·	·	·
CC(Sc1nnc(C(F)(F)F)n1C)C(=O)Nc1ccc(S(N)(=O)=O)cc1 (stereo not given)	–	–	–	–	–	·	·	·	·
Cc1ccc(C2=CC(c3ccc(C)cc3)n3ncnc3N2)cc1 (stereo not given)	–	–	–	–	–	·	·	·	·
COc1ccc(/C=C2\OC(=S)N(C)C2=O)cc1	–	–	–	–	–	·	·	·	·
Cc1[nH]ncc1-c1nc2ccccc2[nH]1	–	13	–	–	–	–	–	–	–
CCOC(=O)c1ccc(NC(=S)NCCCN2CCCC2=O)cc1	–	8.6	–	–	–	–	–	–	–
CCN(Cc1ccncc1)C(=O)c1ccc2c(c1)S(=O)(=O)c1ccccc1C2=O	–	–	–	–	–	·	·	·	·
CSc1ncccc1C(=O)NC1CC(C)(C)Cc2c1cnn2-c1ccccc1C (stereo not given)	–	17	–	–	–	–	–	–	–
